Reference: ChEMBL document CHEMBL3864172, “New Peptidomimetic Boronates for Selective Inhibition of the Chymotrypsin-like Activity of the 26S Proteasome” (ACS Med Chem Lett, 2016)
Activity calls are given as the source filed them. The rule behind the calls is not given here.

Experiments:
[1] = (§1) Cytotoxicity against human U266 cells harboring mutant p53 assessed as reduction in cell viability after 48 hrs by 7AAD-staining based FACS analysis; type: functional; conditions: U-266, 48 h, read-out: LD50 (the source's name)
How it was run: (§2)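 Cells were exposed for 48 h to compound titrations from 0 to 5000 nM. Cell death was read out by 7AAD staining, and the LD50 was taken from dose-response curves. n=3.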

U-266 [2] = experiment: as §1; type: functional; how it was run: as §2
[3] = Inhibition of chymotrypsin like activity of rabbit 20S proteasome using Suc-Leu-Leu-Val-Tyr-AMC as substrate preincubated for 15 mins followed by substrate addition measured after 2 hrs by fluorescence-based assay; set-up: species or system Oryctolagus cuniculus
[4] = target: T1, Proteasome subunit beta type-8 (Mus musculus, UniProt P28063); experiment: Inhibition of chymotrypsin like activity of mouse spleen 20S proteasome beta5i subunit using Suc-Leu-Leu-Val-Tyr-AMC as substrate preincubated for 15 mins followed by substrate addition measured after 2 hrs by fluorescence-based assay
T1 sequence (P28063 whole entry): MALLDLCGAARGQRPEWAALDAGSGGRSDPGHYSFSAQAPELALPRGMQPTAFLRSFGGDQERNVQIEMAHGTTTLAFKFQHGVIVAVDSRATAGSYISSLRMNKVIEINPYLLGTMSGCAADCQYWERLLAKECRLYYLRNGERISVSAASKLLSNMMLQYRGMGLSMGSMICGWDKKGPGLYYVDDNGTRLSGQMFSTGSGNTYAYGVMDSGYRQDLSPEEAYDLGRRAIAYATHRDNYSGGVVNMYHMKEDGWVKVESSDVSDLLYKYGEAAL

[5] = Cytotoxicity against human LCL cells harboring wild type p53 assessed as reduction in cell viability after 48 hrs by 7AAD-staining based FACS analysis; type: toxicity; conditions: for CC50 at 48 h: LCL cells harboring wild type p53, read-out: LD50; for Activity: lcl, 48 h; how it was run: as §2
Oryctolagus cuniculus = organism: Oryctolagus cuniculus; experiment: Selectivity ratio of IC50 for caspase like activity of rabbit 20S proteasome to IC50 for chymotrypsin like activity of rabbit 20S proteasome
MCF7 [6] = experiment: Inhibition of 26S proteasome in human MCF7 cells assessed as accumulation of high molecular weight polyubiquitin-conjugated proteins at 35 nM after 4 hrs by Western blot analysis; type: cell-based
[7] = (§3) Cytotoxicity against human MDA-MB-468 cells harboring mutant p53 assessed as reduction in cell viability after 48 hrs by 7AAD-staining based FACS analysis; type: functional; conditions: MDA-MB-468, 48 h, read-out: LD50 (the source's name); how it was run: as §2
MDA-MB-468 [8] = experiment: as §3; type: functional; how it was run: as §2
KGN = experiment: (§4) Cytotoxicity against human KGN cells harboring wild type p53 assessed as reduction in cell viability after 48 hrs by 7AAD-staining based FACS analysis; type: functional; how it was run: as §2
[9] = as §4; type: functional; conditions: read-out: LD50 (the source's name); how it was run: as §2
[10] = Inhibition of caspase like activity of rabbit 20S proteasome using Ac-nLPnLD-AMC as substrate preincubated for 15 mins followed by substrate addition measured after 2 hrs by fluorescence-based assay; set-up: species or system Oryctolagus cuniculus
[11] = (§5) Cytotoxicity against p53 deficient human SKOV3 cells assessed as reduction in cell viability after 48 hrs by 7AAD-staining based FACS analysis; type: functional; conditions: SK-OV-3, 48 h, read-out: LD50 (the source's name); how it was run: as §2
SK-OV-3 = experiment: as §5; type: functional; how it was run: as §2
[12] = Cytotoxicity against HNDF cells harboring wild type p53 assessed as reduction in cell viability after 48 hrs by 7AAD-staining based FACS analysis; type: toxicity; conditions: human; for CC50 at 48 h: HNDF cells harboring wild type p53, read-out: LD50; for Activity: hndf, 48 h; how it was run: as §2
[13] = Cytotoxicity against human IMR90 cells harboring wild type p53 assessed as reduction in cell viability after 48 hrs by 7AAD-staining based FACS analysis; type: toxicity, IMR-90; conditions: for CC50 at 48 h: IMR90 cells harboring wild type p53, read-out: LD50; for Activity: imr-90, 48 h; how it was run: as §2
[14] = Selectivity ratio of LD50 for human SKOV3 cells to LD50 for human KGN cells; type: functional
U-266 [15] = experiment: Selectivity ratio of LD50 for human U266 cells to LD50 for human NCI-H929 cells; type: functional
[16] = Cytotoxicity against human MCF10A cells harboring wild type p53 assessed as reduction in cell viability after 48 hrs by 7AAD-staining based FACS analysis; type: toxicity, MCF-10A; conditions: for CC50 at 48 h: MCF10A cells harboring wild type p53, read-out: LD50; for Activity: mcf-10a, 48 h; how it was run: as §2
[17] = (§6) Cytotoxicity against human MCF7 cells harboring wild type p53 assessed as reduction in cell viability after 48 hrs by 7AAD-staining based FACS analysis; type: functional; conditions: MCF7, 48 h, read-out: LD50 (the source's name); how it was run: as §2
MCF7 [18] = experiment: as §6; type: functional; how it was run: as §2
RD-ES = experiment: (§7) Cytotoxicity against human RD-ES cells harboring p53 mutant assessed as reduction in cell viability after 48 hrs by 7AAD-staining based FACS analysis; type: functional; how it was run: as §2
[19] = as §7; type: functional; conditions: read-out: LD50 (the source's name); how it was run: as §2
[20] = (§8) Cytotoxicity against human NCI-H929 cells harboring wild type p53 assessed as reduction in cell viability after 48 hrs by 7AAD-staining based FACS analysis; type: functional; conditions: NCI-H929, 48 h, read-out: LD50 (the source's name); how it was run: as §2
NCI-H929 = experiment: as §8; type: functional; how it was run: as §2
[21] = Inhibition of trypsin like activity of rabbit 20S proteasome using Bz-Val-Gly-Arg-AMC as substrate preincubated for 15 mins followed by substrate addition measured after 2 hrs by fluorescence-based assay; set-up: species or system Oryctolagus cuniculus
MDA-MB-468 [22] = experiment: Inhibition of 26S proteasome in human MDA-MB-468 cells assessed as accumulation of high molecular weight polyubiquitin-conjugated proteins at 35 nM after 4 hrs by Western blot analysis; type: cell-based
[23] = (§9) Cytotoxicity against human WE68 cells harboring wild type p53 assessed as reduction in cell viability after 48 hrs by 7AAD-staining based FACS analysis; type: functional; conditions: WE68, 48 h, read-out: LD50 (the source's name); how it was run: as §2
WE68 = experiment: as §9; type: functional; how it was run: as §2
[24] = Inhibition of bovine alpha chymotrypsin using Ala-Ala-Phe-7-AMC as substrate measured for 10 mins by spectrophotometric analysis; set-up: species or system Bos taurus
How it was run: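 Enzyme was bovine α-chymotrypsin. Compounds were tested up to a top concentration of 25000 nM. Ki values are the mean of three separate experiments, with variation between experiments below ±10%.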

[25] = Inhibition of chymotrypsin like activity of rabbit 20S proteasome using Suc-LLVY-AMC as substrate preincubated for 15 mins followed by substrate addition measured after 2 hrs by microplate-fluorometric analysis; set-up: species or system Oryctolagus cuniculus

SMILES | CC50 [1] | Activity (U-266 [2]) | IC50 [3] | IC50 [4] | CC50 at 48 h [5] | Activity [5] | Ratio IC50 (Oryctolagus cuniculus) | CC50 [7] | CC50 [9] | IC50 [10] | CC50 [11] | CC50 at 48 h [12] | CC50 at 48 h [13] | CC50 at 48 h [16] | CC50 [17] | CC50 [19] | CC50 [20] | IC50 [21] | CC50 [23] | Ki [24] | further results
C=CCOc1ccc(CCC(=O)c2ccc(C(=O)N[C@@H](Cc3ccc(OCC=C)cc3)C(=O)N[C@@H](CC(C)C)B3O[C@@H]4C[C@@H]5C[C@@H](C5(C)C)[C@]4(C)O3)[nH]2)cc1 | 29 nM | Dose-dependent effect | 20.9 nM | 483 nM | 90 nM | Dose-dependent effect | 200 | 50 nM | 180 nM | 4180 nM | 1500 nM | 1080 nM | 150 nM | 9000 nM | 3000 nM | 65 nM | 9 nM | > 25000 nM | 65 nM | > 25000 nM | Polyubiquitin-conjugate accumulation (MCF7 [6]): Active; Activity (MDA-MB-468 [8]): Dose-dependent effect; Activity (KGN): Dose-dependent effect; Activity (SK-OV-3): Dose-dependent effect; Activity [12]: Dose-dependent effect; Activity [13]: Dose-dependent effect; Selectivity ratio [14]: 5; Selectivity ratio (U-266 [15]): 2; Activity [16]: Dose-dependent effect; Activity (MCF7 [18]): Dose-dependent effect; Activity (RD-ES): Dose-dependent effect; Activity (NCI-H929): Dose-dependent effect; polyubiquitin accumulation (active/inactive) (MDA-MB-468 [22]): Active; Activity (WE68): Dose-dependent effect
C#CCOc1ccc(C[C@@H](C=O)NC(=O)[C@@H](NC(=O)[C@H](CCCCN=[N+]=[N-])NC(=O)OCc2ccccc2)[C@H](C)CC)cc1 |  |  |  |  |  |  |  |  |  |  |  |  |  |  |  |  |  |  |  |  | IC50 [25]: 21 nM
CC(C)C[C@H](NC(=O)[C@H](Cc1ccccc1)NC(=O)c1cnccn1)B(O)O [BORTEZOMIB] | 18 nM |  | 34.6 nM | 16.8 nM | 20 nM |  |  | 37 nM | 180 nM | 108 nM | 1600 nM | 480 nM | 130 nM | 1500 nM | 9800 nM | 40 nM | 6.6 nM | > 25000 nM | 100 nM | 1820 nM | Polyubiquitin-conjugate accumulation (MCF7 [6]): Active; polyubiquitin accumulation (active/inactive) (MDA-MB-468 [22]): Active
C=CCOc1ccc(CCC(=O)c2ccc(C(=O)N[C@@H](Cc3ccc(OCC=C)cc3)C(=O)N[C@@H](Cc3ccccc3)B3O[C@@H]4C[C@@H]5C[C@@H](C5(C)C)[C@]4(C)O3)[nH]2)cc1 |  |  | 104 nM | 113 nM |  |  | 32.1 |  |  | 3340 nM |  |  |  |  |  |  |  | > 25000 nM |  | 1310 nM | 
CC[C@H](C)[C@H](NC(=O)[C@H](CCCCN=[N+]=[N-])NC(=O)OCc1ccccc1)C(=O)N[C@@H](Cc1ccccc1)B1O[C@@H]2C[C@@H]3C[C@@H](C3(C)C)[C@]2(C)O1 | 14 nM | Dose-dependent effect | 21 nM | 13.8 nM |  | Dose-dependent effect | 117 | 24 nM | 48 nM | 2450 nM | 46 nM | 60 nM | 8 nM | 1250 nM | 79 nM | 33 nM | 12 nM | > 25000 nM | 14 nM | 7130 nM | Activity (MDA-MB-468 [8]): Dose-dependent effect; Activity (KGN): Dose-dependent effect; Activity (SK-OV-3): Dose-dependent effect; Activity [12]: Dose-dependent effect; Activity [13]: Dose-dependent effect; Activity [16]: Dose-dependent effect; Activity (MCF7 [18]): Dose-dependent effect; Activity (RD-ES): Dose-dependent effect; Activity (NCI-H929): Dose-dependent effect; Activity (WE68): Dose-dependent effect
CC[C@H](C)[C@H](NC(=O)[C@H](CCCCN=[N+]=[N-])NC(=O)OCc1ccccc1)C(=O)N[C@@H](CC(C)C)B1O[C@@H]2C[C@@H]3C[C@@H](C3(C)C)[C@]2(C)O1 | 15 nM | Dose-dependent effect | 14.1 nM | 118 nM | 30 nM | Dose-dependent effect | 113 | 30 nM | 65 nM | 1600 nM | 370 nM | 500 nM | 200 nM | 5000 nM | 1500 nM | 35 nM | 6.4 nM | > 25000 nM | 35 nM | > 25000 nM | Polyubiquitin-conjugate accumulation (MCF7 [6]): Active; Activity (MDA-MB-468 [8]): Dose-dependent effect; Activity (KGN): Dose-dependent effect; Activity (SK-OV-3): Dose-dependent effect; Activity [12]: Dose-dependent effect; Activity [13]: Dose-dependent effect; Selectivity ratio [14]: 5; Selectivity ratio (U-266 [15]): 2; Activity [16]: Dose-dependent effect; Activity (MCF7 [18]): Dose-dependent effect; Activity (RD-ES): Dose-dependent effect; Activity (NCI-H929): Dose-dependent effect; polyubiquitin accumulation (active/inactive) (MDA-MB-468 [22]): Active; Activity (WE68): Dose-dependent effect
